Test results as given in paper PMC9055608 (RSC Advances, 2020).
Several values for one entry are separate records, joined by “and”; a condition that tells them apart may be missing. Equal values may be shown once.

Legend:
[1] = test system: GES-1 human normal gastric epithelial cells; assay: MTT assay, cytotoxicity against normal cell line GES-1; type: cell-based; settings: Homo sapiens, GES1, read-out: Inhibition rate
Procedure, shortened: (§1)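 Cells seeded at about 4000–5000/well and allowed 24 h to adhere. MTT for 4 h, formazan dissolved in DMSO, absorbance read, and inhibition rate per concentration reported.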

[2] = test system: SKMEL-28; assay: MTT cell proliferation assay, SKMEL-28; type: cell-based, human; settings: Homo sapiens, SK-MEL-28, 72 h
Procedure, shortened: (§2)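 ATCC lines grown in DMEM or RPMI-1640 with 10% heat-inactivated FBS and 1% penicillin/streptomycin at 37 °C, 5% CO2. Log-phase cells seeded at about 4000–5000/well and left to adhere 24 h. Sextuplicate wells, 72 h. MTT for 4 h, then DMSO and absorbance. IC50 taken from dose–response curves.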

[3] = test system: cancer cell lines; assay: MTT assay, cancer cell lines; type: cell-based; settings: Homo sapiens, read-out: IC50 of other tumour cells
Procedure, shortened: as §2

[4] = test system: BEAS-2B human normal lung epithelial cell; assay: MTT assay, cytotoxicity against normal cell line BEAS-2B; type: cell-based
Procedure, shortened: as §1

[5] = test system: DU-145; assay: MTT cell proliferation assay, DU-145; type: cell-based, human; settings: Homo sapiens, DU-145, 72 h
Procedure, shortened: as §2

[6] = in vivo; type: in vivo, rats
[7] = Biochemical indexes in serum and plasma; type: in vivo, mice; settings: for BUN mean ± SD: plasma; for BUN mean ± SD / ALT mean ± SD / AST mean ± SD / CRE mean ± SD: DHDK micelles every day for 9 days; for ALT mean ± SD / AST mean ± SD / CRE mean ± SD: serum
Procedure, shortened: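 Female mice were split into four groups (n = 6) and injected daily for 9 days with test-compound micelles, following the dosing regimen of the xenograft study. Animals were killed on the last dosing day. Kits measured AST, ALT and creatinine in serum, and urea nitrogen in plasma.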

[8] = test system: Calu-3; assay: MTT cell proliferation assay, Calu-3; type: cell-based, human; settings: Homo sapiens, Calu-3, 72 h
Procedure, shortened: as §2

[9] = Pathological tissue sections; type: in vivo, nude mice; settings: tissues exposed to different dosages; end of 9 day treatment; HE staining
Procedure, shortened: (§3)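 Tumour-bearing nude mice were anaesthetised and killed after the 9-day dosing. Heart, liver, spleen, lung, kidney, brain and tumour were fixed in 10% formalin, embedded in paraffin, cut into 4 μm sections and stained with haematoxylin–eosin.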

[10] = test system: MCF-7 xenograft tumour; assay: Pathological tissue sections; type: in vivo, nude mice
Procedure, shortened: as §3

[11] = Mouse weight during in vivo efficacy study; parameters: species or system nude mice; settings: during the nine days of treatment
[12] = test system: normal cell lines (LO2, GES-1, BEAS-2B); assay: MTT assay, normal cell lines; type: cell-based, human; settings: all DHDK concentrations
Procedure, shortened: as §1

[13] = test system: MCF-7; assay: MTT cell proliferation assay, MCF-7; type: cell-based, human; settings: Homo sapiens, MCF7, 72 h
Procedure, shortened: as §2

**Q.** What does the source list for `O=C(/C=C/CCc1ccc(O)cc1)/C=C/c1ccc(O)cc1` [DHDK, (1E,4E)-1,7-Bis(4-hydroxyphenyl)hepta-1,4-dien-3-one]?
**A.** inhibition at 0.42 µM [1]: 0.53%; inhibition at 1.26 µM [1]: 1.06%; inhibition at 3.8 µM [1]: 1.35%; inhibition at 11.3 µM [1]: 3.53%; inhibition at 34 µM [1]: 4.85%; IC50 [2]: 9.26 ± 0.57 µM; IC50 [3]: < 11 µM and < 3.25 µg/mL; Inhibition rate ([4]; DHDK 0.14 μmol·L^−1): 0.059%; OD value (mean ± SD) ([4]; DHDK 0.14 μmol·L^−1): 0.66 ± 0.0017; OD value (mean ± SD) ([4]; DHDK 0.42 μmol·L^−1): 0.66 ± 0.0028; OD value (mean ± SD) ([4]; DHDK 1.26 μmol·L^−1): 0.66 ± 0.0027; OD value (mean ± SD) ([4]; DHDK 3.8 μmol·L^−1): 0.66 ± 0.0010; OD value (mean ± SD) ([4]; DHDK 11.3 μmol·L^−1): 0.64 ± 0.0028; OD value (mean ± SD) ([4]; DHDK 34.0 μmol·L^−1): 0.63 ± 0.0030; inhibition at 0.42 µM ([4]; Homo sapiens, read-out: Inhibition rate, BEAS-2B, DHDK 0.42 μmol·L^−1): 0.5%; inhibition at 1.26 µM ([4]; Homo sapiens, read-out: Inhibition rate, BEAS-2B, DHDK 1.26 μmol·L^−1): 0.83%; inhibition at 3.8 µM ([4]; Homo sapiens, read-out: Inhibition rate, BEAS-2B, DHDK 3.8 μmol·L^−1): 0.86%; inhibition at 11.3 µM ([4]; Homo sapiens, read-out: Inhibition rate, BEAS-2B, DHDK 11.3 μmol·L^−1): 3.1%; inhibition at 34 µM ([4]; Homo sapiens, read-out: Inhibition rate, BEAS-2B, DHDK 34.0 μmol·L^−1): 4.82%; IC50 [5]: 4.62 ± 0.22 µM; AUC(0–t) of DHDK high-dose group as share of cisplatin group ([6]; after dose conversion, DHDK 40 mg kg^−1 vs cisplatin 5 mg kg^−1): 7.3%; AUC(0-inf) ([6]; rat, in vivo, iv, 14 mg/kg): 534 ng·h/mL; AUC(0-t) ([6]; rat, in vivo, iv, 14 mg/kg): 459 ng·h/mL; half-life ([6]; rat, in vivo, iv, 14 mg/kg): 1.79 h; V 1 ([6]; rat, tail vein injection 14 mg kg^−1 DHDK solution): 0.037 L/kg; t 1/2α ([6]; rat, tail vein injection 14 mg kg^−1 DHDK solution, two-compartmental analysis): 3.84 min; liver and kidney toxicity (from BUN, CRE, AST, ALT) ([7]; all administration groups vs blank group): no potential liver and kidney toxicity; BUN mean ± SD ([7]; high dose group): 9.86 ± 0.33 mmol/L; BUN mean ± SD ([7]; low dose group): 10.16 ± 1.35 mmol/L; BUN mean ± SD ([7]; medium dose group): 9.74 ± 0.47 mmol/L; ALT mean ± SD ([7]; high dose group): 38.41 ± 0.67 U L^−1; AST mean ± SD ([7]; high dose group): 52.98 ± 3.07 U L^−1; CRE mean ± SD ([7]; high dose group): 82.97 ± 2.97 µmol/L; ALT mean ± SD ([7]; low dose group): 39.18 ± 0.81 U L^−1; AST mean ± SD ([7]; low dose group): 50.90 ± 3.04 U L^−1; CRE mean ± SD ([7]; low dose group): 78.85 ± 3.90 µmol/L; ALT mean ± SD ([7]; medium dose group): 39.70 ± 2.75 U L^−1; AST mean ± SD ([7]; medium dose group): 50.93 ± 0.81 U L^−1; CRE mean ± SD ([7]; medium dose group): 87.97 ± 7.63 µmol/L; IC50 [8]: 6.65 ± 0.42 µM; toxicity in tissue slices [9]: No toxicity was observed; tumour histopathology ([10]; high-dose group, DHDK 40 mg kg^−1): A large amount of tumour necrosis with nuclear envelope breakdown and dissolved nucleus; tumour histopathology ([10]; low-dose group, DHDK 10 mg kg^−1): A small amount of punctate nucleolysis and a low degree of necrosis; tumour histopathology ([10]; medium-dose group, DHDK 20 mg kg^−1): point necrosis and dissolved nucleus; mouse weight course (in words) [11]: stable weight; inhibition rate of each group on normal cells [12]: less than 5%; IC50 [13]: 9.09 ± 0.46 µM
